Data taken from ChEMBL document CHEMBL4196161, “Lead Optimization of 5-Aryl Benzimidazolone- and Oxindole-Based AMPA Receptor Modulators Selective for TARP γ-8” (ACS Med Chem Lett, 2018).
pIC50: −log10 of the molar value. In brackets after ≈: the same amount, converted by molar mass.

Legend:
GRIA1/CACNG8 = GRIA1/CACNG8 (Homo sapiens, UniProt P42261+Q8WXS5); test: Modulation of recombinant human GluA1 flop isoform/TARPgamma8 expressed in HEK293F cells assessed as blockade of glutamate-induced calcium flux by calcium 5/6 dye based FLIPR assay; type: cell-based
Chain of GRIA1/CACNG8 (P42261 whole entry, the tested form may be a part, canonical isoform): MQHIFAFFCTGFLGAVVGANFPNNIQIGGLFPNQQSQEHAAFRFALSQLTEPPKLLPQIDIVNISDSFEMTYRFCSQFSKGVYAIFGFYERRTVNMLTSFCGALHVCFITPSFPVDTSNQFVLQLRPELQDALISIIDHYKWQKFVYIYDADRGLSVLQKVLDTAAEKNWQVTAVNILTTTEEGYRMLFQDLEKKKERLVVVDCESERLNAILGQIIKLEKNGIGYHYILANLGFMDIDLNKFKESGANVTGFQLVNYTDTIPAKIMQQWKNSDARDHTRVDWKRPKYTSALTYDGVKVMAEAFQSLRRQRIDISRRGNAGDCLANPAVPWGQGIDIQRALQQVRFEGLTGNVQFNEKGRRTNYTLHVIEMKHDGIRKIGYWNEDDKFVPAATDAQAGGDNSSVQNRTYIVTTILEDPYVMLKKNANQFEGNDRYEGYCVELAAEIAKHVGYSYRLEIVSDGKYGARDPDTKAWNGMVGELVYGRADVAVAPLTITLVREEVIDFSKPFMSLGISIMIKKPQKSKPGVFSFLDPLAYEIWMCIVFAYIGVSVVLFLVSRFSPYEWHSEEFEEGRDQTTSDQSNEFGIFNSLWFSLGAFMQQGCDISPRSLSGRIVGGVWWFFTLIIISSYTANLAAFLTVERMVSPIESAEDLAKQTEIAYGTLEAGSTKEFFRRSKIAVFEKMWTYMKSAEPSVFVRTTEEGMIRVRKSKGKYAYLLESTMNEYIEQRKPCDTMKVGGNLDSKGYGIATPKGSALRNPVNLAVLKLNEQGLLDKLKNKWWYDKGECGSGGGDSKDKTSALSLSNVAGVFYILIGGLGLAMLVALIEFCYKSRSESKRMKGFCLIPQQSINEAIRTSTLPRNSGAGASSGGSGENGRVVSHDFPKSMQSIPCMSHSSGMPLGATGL
Chain of GRIA1/CACNG8 (Q8WXS5 whole entry, the tested form may be a part, canonical isoform): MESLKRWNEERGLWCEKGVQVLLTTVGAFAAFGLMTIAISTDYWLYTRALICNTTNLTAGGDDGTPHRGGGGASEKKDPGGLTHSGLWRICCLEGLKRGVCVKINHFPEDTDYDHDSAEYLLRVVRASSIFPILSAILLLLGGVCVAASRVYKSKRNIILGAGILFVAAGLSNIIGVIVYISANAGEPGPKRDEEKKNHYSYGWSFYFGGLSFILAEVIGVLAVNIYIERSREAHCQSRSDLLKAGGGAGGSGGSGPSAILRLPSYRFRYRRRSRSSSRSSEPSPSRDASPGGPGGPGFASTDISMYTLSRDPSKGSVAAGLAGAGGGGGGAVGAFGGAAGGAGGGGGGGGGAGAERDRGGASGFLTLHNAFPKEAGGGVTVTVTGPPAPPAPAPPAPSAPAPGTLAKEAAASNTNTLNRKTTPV
Method in brief: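 HEK-293 cells expressing a human GluA1o-γ-8 fusion construct; FLIPR calcium-flux read-out; pIC50 reported as mean and standard deviation of at least three assays run in triplicate.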

GRIA1/CACNG2 = GRIA1/CACNG2 (Homo sapiens, UniProt P42261+Q9Y698); test: Modulation of recombinant human GluA1 flop isoform/TARPgamma2 expressed in HEK293F cells assessed as blockade of glutamate-induced calcium flux by calcium 5/6 dye based FLIPR assay; type: cell-based
Chain of GRIA1/CACNG2 (P42261 whole entry, canonical isoform): as the sequence (P42261 whole entry, the tested form may be a part, canonical isoform) above
Chain of GRIA1/CACNG2 (Q9Y698 whole entry, canonical isoform): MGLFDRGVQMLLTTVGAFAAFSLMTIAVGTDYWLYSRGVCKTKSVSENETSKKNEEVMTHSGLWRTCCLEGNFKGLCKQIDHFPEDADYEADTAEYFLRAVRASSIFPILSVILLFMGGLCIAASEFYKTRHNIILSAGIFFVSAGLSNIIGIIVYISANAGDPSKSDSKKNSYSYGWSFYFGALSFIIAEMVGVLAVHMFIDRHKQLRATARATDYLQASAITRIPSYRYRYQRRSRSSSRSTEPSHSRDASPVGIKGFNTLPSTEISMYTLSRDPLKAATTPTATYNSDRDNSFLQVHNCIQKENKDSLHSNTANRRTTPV
Method in brief: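 HEK-293 cells transiently expressing human GluA1o cotransfected with γ-2; FLIPR calcium-flux read-out; pIC50 reported; n = 1, run in triplicate.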

[1] = Clearance in Sprague-Dawley rat at 1 mg/kg, iv administered as single dose by LC-MS/MS analysis; type: ADME, organism-based; details: in vivo
Method in brief: (§1)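 Single 1 mg/kg i.v. dose as a solution to Sprague–Dawley rats (n = 3/group); vehicle 20% HP-β-CD in one study series, 1:1 PEG400/H2O in the other; plasma PK parameters derived.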

[2] = Hepatic extraction ratio in human liver microsomes at 1 uM measured after 60 mins in presence of NADPH by LC-MS/MS analysis; type: ADME, microsome; details: read-out: ERH
Method in brief: (§2)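 Human or rat liver microsomal stability at 1 μM; results expressed as extraction ratio, i.e. predicted hepatic clearance divided by species-specific hepatic blood flow.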

[3] = Hepatic extraction ratio in rat liver microsomes at 1 uM measured after 60 mins in presence of NADPH by LC-MS/MS analysis; type: ADME, microsome; details: read-out: ERH; method in brief: as §2
[4] = Apparent permeability across basolateral to apical side in MDCK-MDR1 cells at 5 uM measured after 60 mins by LC-MS/MS analysis; type: ADME, cell-based, Canis lupus familiaris; details: dog
Method in brief: (§3)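 Bidirectional apparent permeability measured in Madin–Darby canine kidney cells transfected with the MDR1 (P-gp) gene; Papp reported in ×10–6 cm/s.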

[5] = Apparent permeability across apical to basolateral side in MDCK-MDR1 cells at 5 uM measured after 60 mins by LC-MS/MS analysis; type: ADME, cell-based, Canis lupus familiaris; details: dog; method in brief: as §3
[6] = Thermodynamic solubility of the compound in simulated gastric fluid at pH 1.6 incubated under stirred condition for 3 days; type: physicochemical; details: read-out: Therm_solubility
Method in brief: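 Thermodynamic solubility (μM) determined in simulated gastric fluid at pH 1.6 and in fasted state simulated intestinal fluid at pH 6.5.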

[7] = Half life in Sprague-Dawley rat at 1 mg/kg, iv administered as single dose by LC-MS/MS analysis; type: ADME, organism-based; details: in vivo; method in brief: as §1
Homo sapiens = organism: Homo sapiens; test: Selectivity ratio of IC50 for recombinant human GluA1 flop isoform/TARPgamma2 expressed in HEK293F cells to IC50 for recombinant human GluA1 flop isoform/TARPgamma8 expressed in HEK293F cells; type: cell-based
Method in brief: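 Calcium-flux (FLIPR) inhibition in HEK-293 cells, giving pIC50 for each receptor. For γ-8, cells expressed a human GluA1o–γ-8 fusion construct, with at least three assays run in triplicate and reported as mean ± SD. For γ-2, cells expressed human GluA1-flop cotransfected with γ-2. The ratio compares the γ-2 IC50 with the γ-8 IC50.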

[8] = Volume of distribution at steady state in Sprague-Dawley rat at 1 mg/kg, iv administered as single dose by LC-MS/MS analysis; type: ADME, organism-based; details: in vivo, read-out: Vdss; method in brief: as §1
Rattus norvegicus [9] = test: Ex vivo receptor occupancy at GluA/TARPgamma8 in po dosed Sprague-Dawley rat assessed as reduction in [3H]JNJ-56022486 receptor labeling in hippocampus measured within 10 mins by autoradiography; type: functional
Rattus norvegicus [10] = test: Ex vivo receptor occupancy at GluA/TARPgamma8 in Sprague-Dawley rat assessed as reduction in [3H]JNJ-56022486 receptor labeling in hippocampus at 10 mg/kg, po at Tmax by autoradiography relative to control; type: functional
Method in brief: (§4)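 Rats (Sprague–Dawley, n = 2/dose group) dosed orally with suspensions in 0.5% HPMC at 3 or 10 mg/kg; hippocampal GluA/γ-8 occupancy at Tmax by ex vivo autoradiography with [3H]12 radiotracer; brain (ng/g) and plasma (ng/mL) concentrations taken at Tmax.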

Rattus norvegicus [11] = test: Ex vivo receptor occupancy at GluA/TARPgamma8 in po dosed Sprague-Dawley rat assessed as plasma concentration causing reduction in [3H]JNJ-56022486 receptor labeling in hippocampus at 3 mg/kg, po at Tmax by autoradiography; type: functional, organism-based; method in brief: as §4
Rattus norvegicus [12] = test: Ex vivo receptor occupancy at GluA/TARPgamma8 in po dosed Sprague-Dawley rat assessed as plasma concentration causing reduction in [3H]JNJ-56022486 receptor labeling in hippocampus at 10 mg/kg, po at Tmax by autoradiography; type: functional, organism-based; method in brief: as §4
[13] = Thermodynamic solubility of the compound in fasted state simulated intestinal fluid at pH 6.5 incubated under stirred condition for 3 days; details: read-out: Therm_solubility
[14] = Oral bioavailability in Sprague-Dawley rat at 5 mg/kg administered as single dose by LC-MS/MS analysis; type: ADME, organism-based; details: in vivo
Method in brief: (§5)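 Sprague–Dawley rats (n = 3/group) given compound as a solution in 20% HP-β-CD, 1 mg/kg i.v. and 5 mg/kg p.o.; plasma pharmacokinetics derived from these arms.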

[15] = Ratio of unbound brain to plasma concentration in Sprague-Dawley rat at 1 mg/kg, iv or 5 mg/kg, po administered as single dose by LC-MS/MS analysis; type: ADME, organism-based; details: brain and plasma, read-out: K(p,uu,brain)
[16] = Protein binding in human plasma assessed as unbound fraction at 1 uM measured after 6 hrs by equilibrium dialysis method; type: ADME, cell-free
Method in brief: (§6)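 Human or rat plasma protein binding at 1 μM compound, expressed as fraction unbound (fub).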

[17] = Protein binding in rat plasma assessed as unbound fraction at 1 uM measured after 6 hrs by equilibrium dialysis method; type: ADME, cell-free; method in brief: as §6
[18] = Volume of distribution at steady state in Sprague-Dawley rat at 1 mg/kg, iv or 5 mg/kg, po administered as single dose by LC-MS/MS analysis; type: ADME, organism-based; details: in vivo, read-out: Vdss; method in brief: as §1
[19] = Cmax in Sprague-Dawley rat at 5 mg/kg, po administered as single dose by LC-MS/MS analysis; type: ADME, organism-based; set-up: dose 5 mg/kg, route oral; details: in vivo; method in brief: as §5
Rattus norvegicus [20] = test: Ex vivo receptor occupancy at GluA/TARPgamma8 in po dosed Sprague-Dawley rat assessed as plasma concentration causing 50% reduction in [3H]JNJ-56022486 receptor labeling in hippocampus at Tmax by autoradiography; type: functional, organism-based
Method in brief: (§7)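 Oral dose–response in Sprague–Dawley rats, n = 3/dose (8 doses in one study; vehicle 0.5% HPMC or 20% HP-β-CD); hippocampal occupancy measured at Tmax by ex vivo autoradiography using [3H]-12; EC50 expressed against plasma (ng/mL) or brain (ng/g) exposure, ED50 against dose.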

Rattus norvegicus [21] = test: Ex vivo receptor occupancy at GluA/TARPgamma8 in po dosed Sprague-Dawley rat assessed as brain concentration causing 50% reduction in [3H]JNJ-56022486 receptor labeling in hippocampus at Tmax by autoradiography; type: functional, organism-based; method in brief: as §7

| SMILES | pIC50 (GRIA1/CACNG8) | pIC50 (GRIA1/CACNG2) | clearance [1] [mL/min/kg] | hepatic extraction ratio at 1 h, 1 µM [2] | hepatic extraction ratio at 1 h, 1 µM [3] | Papp B→A at 1 h, 5 µM [4] [×10⁻⁶ cm/s] | Papp A→B at 1 h, 5 µM [5] [×10⁻⁶ cm/s] | solubility thermodynamic at 72 h [6] [µM] | solubility thermodynamic at 72 h [13] [µM] | fraction unbound at 6 h, 1 µM [16] | further results |
| --- | --- | --- | --- | --- | --- | --- | --- | --- | --- | --- | --- |
| Cc1ccccc1-c1ccc2c(c1)CC(=O)N2 | 5.60 | < 5.00 | – | – | – | – | – | – | – | – | – |
| Cc1cc(-c2c(Cl)cncc2OC(F)(F)F)cc2c1NC(=O)C2 | 8.60 | < 5.00 | 37 | < 0.3 | 0.5 | 51 | 44 | 11 (≈ 3.77 µg/mL) | 45 (≈ 15.4 µg/mL) | – | half-life [7]: 1.4 h; Ratio IC50 (Homo sapiens): > 1000; Vd [8]: 2.7 L/kg; ED50 (Rattus norvegicus [9]): 5.4 mg/kg; Occ (Rattus norvegicus [10]): 86%; Cp (Rattus norvegicus [11]): 87 ng/mL; Cp (Rattus norvegicus [12]): 2050 ng/mL |
| Cc1cccc(C)c1-c1ccc2[nH]c(=O)[nH]c2c1 | – | < 5.00 | 9 | 0.3 | 0.5 | 34 | 42 | 5 (≈ 1.19 µg/mL) | 276 (≈ 65.8 µg/mL) | – | bioavailability [14]: 68%; Kp uu [15]: 0.3 |
| O=C1Cc2cc(-c3c(Cl)cccc3OC(F)(F)F)cc(F)c2N1 | 8.60 | – | – | – | – | – | – | – | – | – | – |
| O=c1[nH]c2ccc(-c3c(Cl)cccc3Cl)cc2[nH]1 | 7.30 | < 5.00 | – | < 0.3 | 0.3 | 49 | 26 | < 4 | 69 (≈ 19.3 µg/mL) | 0.5 | fraction unbound at 6 h, 1 µM [17]: 0.6 |
| O=c1[nH]c2ccc(-c3c(Cl)cccc3C3CC3)cc2[nH]1 | – | < 5.00 | 21 | < 0.3 | 0.5 | 18 | 10 | < 4 | 90 (≈ 25.6 µg/mL) | 0.2 | bioavailability [14]: 121%; Vd [18]: 4.6 L/kg; half-life [7]: 2.7 h; Cmax [19]: 502 ng/mL; EC50 (Rattus norvegicus [20]): 0.486 µg/mL (≈ 1.71 µM); EC50 (Rattus norvegicus [21]): 1611 ng/g; ED50 (Rattus norvegicus [9]): 3.2 mg/kg; Kp uu [15]: 0.3 |
| Cc1cccc(Cl)c1-c1ccc2[nH]c(=O)[nH]c2c1 | 7.30 | < 5.00 | – | < 0.3 | 0.6 | 32 | 25 | < 4 | 146 (≈ 37.8 µg/mL) | 0.9 | – |
